The test system of one assay is Bacillus subtilis. In words: Antibacterial activity against Bacillus subtilis NBRC 3134 after overnight incubation by microdilution method. The format is functional. The method in brief:
(§1)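 Broth microdilution MIC. Strains were first grown on YP agar (1% polypeptone, 0.2% yeast extract, 0.1% MgSO4·7H2O, 6% agar) for 12 h, B. subtilis at 37 °C and K. pneumoniae at 27 °C. Samples came from a 10 mg/mL DMSO stock, serially diluted in 96-well plates of strain in YP medium, then incubated overnight at 37 °C. Ampicillin served as reference.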
(Broth dilution looks for growth in wells or tubes with falling amounts of substance.)

The test system of another assay is HL-60. In words: Cytotoxicity against human HL60 cells after 72 hrs by WST8 assay. The format is functional, cell-based. To be noted: HL-60, 72 h. The essentials:
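HL-60 cells were kept in RPMI-1640 with 10% FBS at 37 °C under 5% CO2. Cells were seeded at 5 × 10^3 per well and preincubated 2 h, then exposed to compound in medium for 72 h. WST-8 was added for a further 3 h, and formazan absorbance was read at 450 nm to give IC50.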
In general terms: Formazan colour is commonly taken as a measure of viable cells.

The test system of the next assay is Klebsiella pneumoniae. In words: Antibacterial activity against Klebsiella pneumoniae NBRC 3512 after overnight incubation by microdilution method. The format is functional. The essentials:
as §1

Molecules are shown by their SMILES. ≈ marks a conversion by molar mass, not a printed value.

`COc1cc2ccc3cc(O)ccc3c2c(OC)c1O` showed an MIC against Bacillus subtilis of 185 µM (≈ 50.1 µg/mL). Moreover, the midpoint of inhibition in the assay with HL-60, the IC50, lay at 34.2 µM.

Take `COc1ccc2c(ccc3cc(OC)c(O)c(OC)c32)c1`: the MIC against Bacillus subtilis came out at 52.8 µM (≈ 15 µg/mL). This compound had an IC50 with HL-60 of 19.3 µM.

On to `COc1ccc2c(c1)CCc1cc(OC)c(O)c(OC)c1-2`, for which half-maximal inhibition in the assay with HL-60 (IC50) was put at 31.8 µM.

In the assay with Bacillus subtilis, `COc1cc2ccc3c(OC)c(O)ccc3c2c(OC)c1O` registered a minimum inhibitory concentration (MIC) of 250 µM (≈ 75.1 µg/mL). Moreover, the half-maximal inhibitory concentration (IC50) with HL-60 amounted to 103 µM.

As for `CC1(C)S[C@@H]2[C@H](NC(=O)[C@H](N)c3ccccc3)C(=O)N2[C@H]1C(=O)O` [AMPICILLIN], the minimal inhibitory concentration (MIC) stood at 0.36 µM (≈ 0.126 µg/mL) in the assay with Bacillus subtilis and 107 µM (≈ 37.5 µg/mL) with Klebsiella pneumoniae.

For `COc1cc2ccc3cccc(O)c3c2c(OC)c1O` [BULBOPHYLLANTHRIN], the minimum inhibitory concentration (MIC) in the assay with Bacillus subtilis and against Klebsiella pneumoniae was 185 µM (≈ 50.1 µg/mL) each time. Moreover, the 50% inhibitory concentration (IC50) in the assay with HL-60 amounted to 52.4 µM.

`COC1=CC(=O)C2=C(CCc3cccc(O)c32)C1=O` [EPHEMERANTHOQUINONE B] registered an MIC in the assay on Bacillus subtilis of 4.88 µM (≈ 1.25 µg/mL). Moreover, the IC50 in the assay with HL-60 came out at 2.8 µM.

As to `COc1c(O)cc2c(c1OC)-c1ccc(O)cc1CC2` [ERIANTHRIDIN], the IC50 with HL-60 came to 44.6 µM.

In turn, `COc1cc2c(c(OC)c1O)-c1c(O)cccc1CC2` [MARYLAURENCINOLS A] came in with a 50% inhibitory concentration (IC50) in the assay on HL-60 of 96.8 µM.

Turning to `COc1c(O)c2c(c(OC)c1O)-c1c(O)cccc1CC2` [MARYLAURENCINOLS B], the lowest concentration to inhibit growth against Bacillus subtilis (MIC) was 65.1 µM (≈ 18.8 µg/mL). This compound also came in with an IC50 in the assay on HL-60 of 174 µM.

In the case of `COc1cc2c(c(O[C@@H]3O[C@H](CO)[C@@H](O)[C@H](O)[C@H]3O)c1O)-c1c(O)cccc1CC2` [MARYLAURENCINOSIDE A], the IC50 in the assay with HL-60 is 52.4 µM.

`CO[C@@]12[C@H](COC(N)=O)C3=C(C(=O)C(C)=C(N)C3=O)N1C[C@@H]1N[C@@H]12` [MITOMYCIN] registered an IC50 in the assay with HL-60 of 0.1 µM.

The term MIC denotes the smallest concentration in the dilution series that meets the test's criterion for growth inhibition. Lower therefore signals inhibition by little substance. In general, IC50 refers to the point on the concentration scale where inhibition reaches its midpoint.
